# The list is not random: actives were taken first. Their share in the collection is about 3.1%.
# FGF22 binding – FGF22 (human) thermal shift binding. Q9HCT0. recombinant FGF22 thermal shift, SYPRO orange fluorescence; percent of sucrose octasulfate shift, DMSO zero. activity (Tm shift, normalised), % at 9.99 µM. 340,000 tested, 1.5% active. AID 651658;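 active means mean Tm shift, scaled 0 neutral to 100 positive control, at about 1.3% or above, every replicate too, limit read from the data; inconclusive means no clear call, values can overlap the other calls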
# Target sequence (Q9HCT0 whole entry, looked up): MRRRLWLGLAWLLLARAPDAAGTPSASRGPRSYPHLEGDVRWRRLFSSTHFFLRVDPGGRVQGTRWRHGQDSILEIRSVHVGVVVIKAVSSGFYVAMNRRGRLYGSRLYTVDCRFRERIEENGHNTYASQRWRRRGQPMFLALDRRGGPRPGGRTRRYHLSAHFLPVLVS
# Env fusion inh – blocks HIV Env-driven cell-cell fusion; HeLa-JRFL Env/CEM21 cell fusion, luciferase; inhibition, % at 12.3 µM; 360,000 tested, 1.1% active;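 active means mean replicate inhibition score of at least 50 and every replicate individually at or above 50; inconclusive means only one of the two criteria met; inactive means mean below 50 and not all replicates reaching 50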;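 further: 0% = plate neutral controls and 100% = maraviroc near 300 nM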
# FN deposition inh – fibronectin deposition inhibition; AH1F fibroblasts, Alexa488-fibronectin deposition fluorescence, overnight; AID 743247; 350,000 tested, 0.086% active; inhibition, % at 12.6 µM;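 active means mean inhibition across replicates of 30% or more, regardless of how many single replicates reach that level; inconclusive means mean under 30% yet at least half of replicates reach 30%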;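 further: positive control wells lacked labelled fibronectin entirely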
#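 Material: AH1F fibroblast monolayer depositing Alexa488-labelled fibronectin into matrix | Input: 10000 AH1F cells/well | Medium: DMEM plus 2% serum, read in PBS | Reagent: Alexa488-fibronectin, 24 nM final in well | Compound dosing: One dose per compound, pinned | Schedule: 1 h adhesion, overnight exposure | Measured by: Fluorescence at 485 nm excitation, 525 nm emission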
# PGC1a acetyl inh – lowers PGC1a acetylation signal in U2OS cells | AlphaScreen anti-acetyl-lysine; with virally co-expressed GCN5 acetyltransferase | inhibition, % at 15.6 µM | 350,000 tested, 0.17% active;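 active means every replicate shows inhibition of at least 40%; inconclusive means mean inhibition at least 40% but some replicate below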;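 further: 0% = neutral control wells and 100% = positive control wells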
# EWS-Fli block – inhibitors of EWS/Fli oncoprotein transcriptional activity; inhibition, % at 12.6 µM; A673 NR0B1-luciferase reporter, viability-normalised; 350,000 tested, 0.67% active;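 active means mean inhibition of at least 50% after viability correction, with every replicate also passing that limit; inconclusive means mean reaches 50% but only one of two replicates passes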;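 further: firefly luciferase signal divided by Alamar Blue viability fluorescence both relative to DMSO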
# PAX8 inh HTS – PAX8 transcriptional activity inhibition; RMG-I TPO-luciferase reporter, SteadyGlo, 24 h; inhibition, % at 12.6 µM; 360,000 tested, 1.2% active; AID 652154;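 active means mean replicate inhibition at least 60% with every replicate also reaching 60%; inconclusive means only one of the two criteria is met; inactive means mean below 60% and not all replicates reaching 60%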;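 further: luciferase light reporting Pax8 driven TPO promoter activity; plate controls were median of neutral control wells for no effect and mitoxantrone controls for full effect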
# Active calls of the source: *; i = inactive; ? = inconclusive; . = no result given; [ ] = dose if it differs, or a comment.
SMILES,FGF22 binding,Env fusion inh,FN deposition inh,PGC1a acetyl inh,EWS-Fli block,PAX8 inh HTS
O=C(c1cccc(Cl)c1)N1CCC(=O)N(C(COCc2cccc(Cl)c2)Cc2ccccc2)CC1 (centres undefined),-0.3,59.6*,-1.4,-13.7,26.2,23.2
Cc1cccc(NCc2ccc(O)c3ncccc23)c1,-0.2,44.0,-3.2,28.4,15.2,78.8*
CC(=O)Nc1cccc(NC(=S)Nc2cccc(Cl)c2Cl)c1,-0.1,-3.3,-4.1,.,10.9,18.5
C[C@H]1CN([C@@H](C)CO)C(=O)Cc2cc(NC(=O)NC3CCCCC3)ccc2O[C@@H]1CN(C)Cc1ccc(-c2ccccc2)cc1,0.0,?,.,-5.0,12.7,103.3*
CCN(C[C@H]1N[C@@](C)(C(=O)OC)[C@H]2C(=O)N(Cc3ccccc3)C(=O)[C@@H]12)C(=O)c1ccc(C(C)(C)C)cc1,-0.2,69.5*,13.3,.,1.8,-2.8
CN1C(=O)c2cc(NC(=O)c3cccs3)ccc2OC[C@H]2O[C@@H](CC(=O)NCCN3CCCCC3)CC[C@@H]21,-0.7,-12.5[16.7 µM],-13.7,6.0,12.9,-4.9
COc1cccc(S(=O)(=O)N(C)C[C@H]2Oc3cc(C4=CCCC4)ccc3S(=O)(=O)N([C@H](C)CO)C[C@@H]2C)c1,0.0,63.1*[16.7 µM],1.8,-22.8,24.9,-20.4
CCCC(=O)Nc1ccc2c(c1)C(=O)N(C)[C@H]1CC[C@@H](CC(=O)NCCN3CCCCC3)O[C@H]1CO2,-0.1,-42.0[16.7 µM],3.6,7.1,-9.8,-11.1
C[C@@H]1CN([C@@H](C)CO)C(=O)Cc2cc(N(C)C)ccc2O[C@H]1CN(C)Cc1ccc(Cl)c(Cl)c1,-1.0,16.6[16.7 µM],1.2,-0.2,-1.4,71.1*
Cn1cccc1/C=C1\CCc2ccccc2C1=O,-0.1,-24.4,-6.8,3.8,55.3*,31.3
Cc1ccc(C(=O)OCC(=O)NCCNC(=O)COC(=O)c2ccc(C)o2)o1,-0.2,-0.4,-0.8,.,-0.4,2.5
CC(C)(C)NCC(=Cc1ccccc1)C(=O)c1ccccc1,0.2,-408.3,12.9,.,56.6*,74.0*
COc1ccc(NS(=O)(=O)c2cccc(C(=O)NNC(=O)CNC(=O)c3ccc(C)cc3)c2)cc1,0.2,67.6*,2.1,.,0.3,4.0
Cc1ccc(C(=O)Nc2ccc3c(c2)OCCO3)c(Cl)c1,0.0,-5.1,-10.7,.,63.3*,52.4
COc1cc2c(c(OC)c1OC)-c1ccc(NC(=O)c3ccc(F)cc3)c(=O)cc1[C@@H](NC(C)=O)CC2,-0.1,12.3,0.9,.,42.9,0.3
O=C(C[C@H]1CC[C@@H]2[C@H](COC[C@H](O)CN2Cc2ccccc2F)O1)NCc1ccccc1F,0.1,.,-7.0,4.5,-3.9,-4.6
COc1ccc(OCC(=O)NCC(c2cccs2)N2CCOCC2)cc1 (centres undefined),-0.1,13.8,-1.8,-13.1,-4.2,18.0
O=C(C[C@H]1CC[C@@H]2[C@H](COC[C@H](O)CN2C(=O)c2ccc(F)cc2)O1)NCCCN1CCOCC1,-0.1,.,-7.3,-8.1,1.0,8.5
CCOc1ccc(OCC)c(S(=O)(=O)NNC(=O)c2c(C)nc3ccccn23)c1,-0.3,.,5.4,-6.4,9.9,86.5*
Cc1ccc(CSc2nnc(C)c(=O)[nH]2)cc1,43.0*,5.2,-7.2,.,9.9,-33.6
CCCCCC1(C(=O)OCC)CC(CSC(=N)N)OC1=O (centres undefined),43.5*,-143.4,-19.6,.,48.6,1.4
O=[N+]([O-])c1cc(Br)c(Nc2ccccc2)c([N+](=O)[O-])c1,-0.3,-406.5,-12.6,.,30.0,83.9*
COc1ccc(NC(=O)Nc2cccc3c2O[C@@H](CN(C)C(=O)Nc2ccccc2)[C@H](C)CN([C@H](C)CO)C3=O)cc1,-0.2,-7.7[16.7 µM],.,13.9,-1.8,.
CN1CCN(C(=O)C[C@@H]2CC[C@H]3[C@@H](COC[C@H](O)CN3C(=O)Nc3ccc(Cl)cc3)O2)CC1,-0.1,.,-16.3,3.1,-28.4,-14.4
C[C@H](CO)N1C[C@H](C)[C@H](CN(C)C(=O)Cc2ccncc2)Oc2ncc(C3=CCCC3)cc2C1=O,0.0,-15.3[16.7 µM],-10.5,7.8,-9.2,-17.7
SMILES,FGF22 binding,Env fusion inh,FN deposition inh,PGC1a acetyl inh,EWS-Fli block,PAX8 inh HTS
O=C(Cc1ccccn1)NCC[C@H]1CC[C@@H](NC(=O)Nc2ccc(F)cc2)[C@H](CO)O1,0.0,-13.8[16.7 µM],.,-0.4,-3.6,-1.1
COc1ccc(C2c3cc4c(cc3OC(N3CCOCC3)C2C)OCO4)c(OC)c1 (centres undefined),0.4,10.9,2.9,.,60.3*,37.0
CCOCCCNC(C(=O)Nc1ccc(OC)c(Cl)c1)c1ccccc1 (centres undefined),43.1*,-9.4,-0.9,.,4.1,1.2
CCOC(=O)C1=C(C)Nc2ccccc2N=C1NC(=O)c1oc2ccccc2c1COC,0.2,.,6.9,3.2,-8.4,64.6*
CCN1CCN(Cc2ccc(NC(=O)c3ccc(C)c(NC(=O)c4cc(-c5ccc(Br)cc5)n[nH]4)c3)cc2C(F)(F)F)CC1,0.1,44.1,0.0,-14.5,54.1*,-1.9
CCNC(=O)C[C@H]1CC[C@@H]2[C@H](COC[C@@H](O)CN2C(=O)c2cc(Cl)cc(Cl)c2)O1,0.1,.,0.1,-2.3,.,.
O=C(Cc1cccnc1)N[C@H]1CC[C@H](CCn2cc(-c3ccccc3F)nn2)O[C@@H]1CO,0.8,24.9[16.7 µM],.,2.5,1.9,10.5
C[C@H]1Cn2cnc(C(=O)N3CCN(C(=O)OC(C)(C)C)CC3)c2C(=O)N1,-0.3,-37.2,11.5,.,-5.0,-3.8
Cc1ccccc1-c1ccc2c(c1)O[C@H](CN(C)C(=O)c1ccccn1)[C@H](C)CN([C@H](C)CO)S2(=O)=O,-0.2,11.1[16.7 µM],-7.0,-15.2,0.9,4.5
O=C(NNC(=O)c1cccs1)c1ccc([N+](=O)[O-])cc1,43.5*,8.3,6.8,.,-10.5,1.3
C[C@@H]1CN([C@@H](C)CO)C(=O)c2cc(NS(=O)(=O)c3ccc(F)cc3)ccc2O[C@H]1CN(C)S(=O)(=O)c1cccs1,0.0,-21.0[16.7 µM],-9.2,-4.9,-6.9,7.8
Cc1cccc(C)c1OCC(O)Cn1c2ccccc2c2ccccc21 (centres undefined),.,57.1*,16.5,-7.6,.,.
O=C(c1ccccc1)c1ccc(Cn2cc(CCCO)nn2)cc1,0.0,-0.7,-3.6,-5.7,14.0,6.3
C[C@H](CO)N1C[C@H](C)[C@H](CN(C)Cc2ccc3c(c2)OCO3)Oc2ccc(NS(=O)(=O)c3ccccc3)cc2C1=O,-0.2,8.9[16.7 µM],-9.4,9.2,4.6,2.1
COc1ccc(NC(=O)N(C)C[C@H]2Oc3ccc(NC(=O)c4ccncc4)cc3C(=O)N([C@H](C)CO)C[C@H]2C)cc1,-0.2,14.0[16.7 µM],.,-47.3,-10.5,3.8
COc1cccc(CN2CCN(C(=O)Nc3ccc([N+](=O)[O-])cc3)CC2)c1,43.0*,8.6,0.0,.,14.6,-2.8

# Compound activity: PubChem, Broad Institute
